From ChEMBL document CHEMBL4364271, “Unveiling the Importance of Amide Protons in CSP:ComD Interactions in Streptococcus pneumoniae” (ACS Med Chem Lett, 2019)
Active and inactive are the calls of the source. The rule behind the calls is not given here. Non-standard residues stand in square brackets, D forms with d. Residues, ends and D or L forms follow the SMILES beside them. NMeR = CN[C@@H](CCCNC(=N)N)C(=O)O; NMeF = CN[C@@H](Cc1ccccc1)C(=O)O; NMeI = CC[C@H](C)[C@H](NC)C(=O)O; NMeE = CN[C@@H](CCC(=O)O)C(=O)O; NMeM = CN[C@@H](CCSC)C(=O)O

How the values were obtained:
[1] = tested on: Streptococcus pneumoniae D39; experiment: Agonist activity at ComD1 receptor in Streptococcus pneumoniae D39 harboring pcomX/lacZ reporter gene at 10 uM incubated for 30 mins by ONPG based beta-galactosidase assay relative to native CSP1
Procedure, shortened: (§1)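 Single-dose screen of synthetic peptide at 10 μM in wild-type reporter strains (D39 for ComD1, TIGR4 for ComD2) producing their own CSP and carrying lacZ under the comX promoter. β-gal activity in Miller units normalized to native CSP (CSP1 or CSP2, 100%); DMSO 0%. Triplicates over three separate trials.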

[2] = tested on: Streptococcus pneumoniae TIGR4; experiment: Agonist activity at ComD2 receptor in Streptococcus pneumoniae TIGR4 harboring pcomX/lacZ reporter gene at 10 uM incubated for 30 mins by ONPG based beta-galactosidase assay relative to native CSP2; procedure, shortened: as §1
[3] = Agonist activity at ComD2 receptor in Streptococcus pneumoniae TIGR4 harboring pcomX/lacZ reporter gene incubated for 30 mins by ONPG based beta-galactosidase assay
Procedure, shortened: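 Dose-response in wild-type lacZ reporter strains (comX promoter; D39 for ComD1, TIGR4 for ComD2) producing native CSP. Peptides tested over a range of concentrations. β-gal read-out (Miller units) normalized to native CSP. EC50 reported with 95% confidence interval.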

Molecule	Activity [1]	Activity [2]	EC50 [3] [µM]
CC[C@H](C)[C@@H](C(=O)N[C@@H](CC(C)C)C(=O)N[C@@H](CCC(N)=O)C(=O)N[C@@H](CCCNC(=N)N)C(=O)O)N(C)C(=O)[C@H](Cc1ccccc1)NC(=O)[C@H](CC(=O)O)NC(=O)[C@H](CCCNC(=N)N)NC(=O)[C@H](Cc1ccccc1)NC(=O)[C@H](Cc1ccccc1)NC(=O)[C@H](CCCCN)NC(=O)[C@H](CO)NC(=O)[C@H](CC(C)C)NC(=O)[C@H](CCCNC(=N)N)NC(=O)[C@H](CCSC)NC(=O)[C@@H](N)CCC(=O)O (H-EMRLSKFFRDF[NMeI]LQR-OH)	inactive	inactive	–
CC[C@H](C)[C@H](NC(=O)[C@H](Cc1ccccc1)N(C)C(=O)[C@H](CC(=O)O)NC(=O)[C@H](CCCNC(=N)N)NC(=O)[C@H](Cc1ccccc1)NC(=O)[C@H](Cc1ccccc1)NC(=O)[C@H](CCCCN)NC(=O)[C@H](CO)NC(=O)[C@H](CC(C)C)NC(=O)[C@H](CCCNC(=N)N)NC(=O)[C@H](CCSC)NC(=O)[C@@H](N)CCC(=O)O)C(=O)N[C@@H](CC(C)C)C(=O)N[C@@H](CCC(N)=O)C(=O)N[C@@H](CCCNC(=N)N)C(=O)O (H-EMRLSKFFRD[NMeF]ILQR-OH)	inactive	> 75%	> 1
CC[C@H](C)[C@H](NC(=O)[C@H](Cc1ccccc1)NC(=O)[C@H](CC(=O)O)NC(=O)[C@H](CCCNC(=N)N)N(C)C(=O)[C@H](Cc1ccccc1)NC(=O)[C@H](Cc1ccccc1)NC(=O)[C@H](CCCCN)NC(=O)[C@H](CO)NC(=O)[C@H](CC(C)C)NC(=O)[C@H](CCCNC(=N)N)NC(=O)[C@H](CCSC)NC(=O)[C@@H](N)CCC(=O)O)C(=O)N[C@@H](CC(C)C)C(=O)N[C@@H](CCC(N)=O)C(=O)N[C@@H](CCCNC(=N)N)C(=O)O (H-EMRLSKFF[NMeR]DFILQR-OH)	inactive	inactive	–
CC[C@H](C)[C@H](NC(=O)[C@H](Cc1ccccc1)NC(=O)[C@H](CC(=O)O)NC(=O)[C@H](CCCNC(=N)N)NC(=O)[C@H](Cc1ccccc1)NC(=O)[C@H](Cc1ccccc1)NC(=O)[C@H](CCCCN)NC(=O)[C@H](CO)NC(=O)[C@H](CC(C)C)NC(=O)[C@H](CCCNC(=N)N)N(C)C(=O)[C@H](CCSC)NC(=O)[C@@H](N)CCC(=O)O)C(=O)N[C@@H](CC(C)C)C(=O)N[C@@H](CCC(N)=O)C(=O)N[C@@H](CCCNC(=N)N)C(=O)O (H-EM[NMeR]LSKFFRDFILQR-OH)	inactive	inactive	–
CC[C@H](C)[C@H](NC(=O)[C@H](Cc1ccccc1)NC(=O)[C@H](CC(=O)O)NC(=O)[C@H](CCCNC(=N)N)NC(=O)[C@H](Cc1ccccc1)NC(=O)[C@H](Cc1ccccc1)NC(=O)[C@H](CCCCN)NC(=O)[C@H](CO)NC(=O)[C@H](CC(C)C)NC(=O)[C@H](CCCNC(=N)N)NC(=O)[C@H](CCSC)N(C)C(=O)[C@@H](N)CCC(=O)O)C(=O)N[C@@H](CC(C)C)C(=O)N[C@@H](CCC(N)=O)C(=O)N[C@@H](CCCNC(=N)N)C(=O)O (H-E[NMeM]RLSKFFRDFILQR-OH)	inactive	inactive	–
CC[C@H](C)[C@H](NC(=O)[C@H](Cc1ccccc1)NC(=O)[C@H](CC(=O)O)NC(=O)[C@H](CCCNC(=N)N)NC(=O)[C@H](Cc1ccccc1)NC(=O)[C@H](Cc1ccccc1)NC(=O)[C@H](CCCCN)NC(=O)[C@H](CO)NC(=O)[C@H](CC(C)C)NC(=O)[C@H](CCCNC(=N)N)NC(=O)[C@H](CCSC)NC(=O)[C@H](CCC(=O)O)NC)C(=O)N[C@@H](CC(C)C)C(=O)N[C@@H](CCC(N)=O)C(=O)N[C@@H](CCCNC(=N)N)C(=O)O (H-[NMeE]MRLSKFFRDFILQR-OH)	inactive	inactive	–
H-EMRISRIILDFLF-OH	–	–	0.078
H-EMRISRIILDFLFLRKK-OH	–	–	0.051
